Laboratory results from ChEMBL document CHEMBL1142302, “Discovery of subnanomolar arginine-glycine-aspartate-based alphaVbeta3/alphaVbeta5 integrin binders embedding 4-aminoproline residues” (J Med Chem, 2008).
*1 amine or outer side, *2 acyl side, *3 side chain or, on linkers, in order; H or OH if unused. Where a SMILES comes first, the peptide text is derived from it. Bridges are numbered along the chain shown (N, C = ends). [ ]: non-standard residue; d: D form. Pro(trans-4-NH2) = O=C([C@@H]1C[C@@H](N[*:3])CN1[*:1])[*:2]

Tests used:
Integrin alpha-V/beta-5 [1] = target: T1, Integrin alpha-V/beta-5 (Homo sapiens, UniProt P06756+P18084); test: Displacement of [125I]echistatin from human integrin alpha-V-beta-5 receptor by solid phase assay; assay type: protein-complex assay
How it was run: (§1)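 Competitive binding to purified human integrin protein (αVβ3 or αVβ5) measured as inhibition of [¹²⁵I]-echistatin specific binding over a range of inhibitor concentrations. Each point is the mean ± SEM of triplicate determinations, and IC50 is read from the inhibition curves.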
Target sequence in this assay (P06756 31-889 limits assumed): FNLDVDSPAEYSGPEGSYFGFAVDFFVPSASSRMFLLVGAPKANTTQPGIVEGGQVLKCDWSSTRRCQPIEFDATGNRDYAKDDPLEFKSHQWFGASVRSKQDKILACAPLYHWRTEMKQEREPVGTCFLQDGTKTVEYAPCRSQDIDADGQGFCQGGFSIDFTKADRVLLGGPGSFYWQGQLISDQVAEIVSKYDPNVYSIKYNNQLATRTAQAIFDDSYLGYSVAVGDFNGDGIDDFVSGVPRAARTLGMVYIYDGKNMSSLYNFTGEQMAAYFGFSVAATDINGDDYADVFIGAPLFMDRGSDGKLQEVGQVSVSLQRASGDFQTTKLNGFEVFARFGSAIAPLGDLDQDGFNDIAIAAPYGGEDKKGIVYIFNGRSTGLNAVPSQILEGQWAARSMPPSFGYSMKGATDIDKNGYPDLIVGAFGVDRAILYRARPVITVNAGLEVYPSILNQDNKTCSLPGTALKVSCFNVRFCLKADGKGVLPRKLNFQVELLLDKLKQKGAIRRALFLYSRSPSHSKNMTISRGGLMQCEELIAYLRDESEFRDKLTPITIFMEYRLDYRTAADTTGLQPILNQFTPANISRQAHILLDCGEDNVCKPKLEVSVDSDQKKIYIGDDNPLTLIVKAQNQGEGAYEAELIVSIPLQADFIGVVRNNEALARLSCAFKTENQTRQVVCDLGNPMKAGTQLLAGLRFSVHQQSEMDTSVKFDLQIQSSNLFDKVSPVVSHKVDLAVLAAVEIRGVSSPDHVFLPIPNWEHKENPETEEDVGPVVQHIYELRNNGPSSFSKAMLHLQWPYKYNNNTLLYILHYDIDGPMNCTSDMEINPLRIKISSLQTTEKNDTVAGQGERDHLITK
Target sequence in this assay (P06756 891-1048 limits assumed): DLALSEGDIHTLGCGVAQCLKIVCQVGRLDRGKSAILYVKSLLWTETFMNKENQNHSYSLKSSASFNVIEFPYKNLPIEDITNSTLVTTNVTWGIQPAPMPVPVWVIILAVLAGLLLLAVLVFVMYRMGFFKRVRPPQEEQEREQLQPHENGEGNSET
Target sequence in this assay (P18084 24-799 limits assumed): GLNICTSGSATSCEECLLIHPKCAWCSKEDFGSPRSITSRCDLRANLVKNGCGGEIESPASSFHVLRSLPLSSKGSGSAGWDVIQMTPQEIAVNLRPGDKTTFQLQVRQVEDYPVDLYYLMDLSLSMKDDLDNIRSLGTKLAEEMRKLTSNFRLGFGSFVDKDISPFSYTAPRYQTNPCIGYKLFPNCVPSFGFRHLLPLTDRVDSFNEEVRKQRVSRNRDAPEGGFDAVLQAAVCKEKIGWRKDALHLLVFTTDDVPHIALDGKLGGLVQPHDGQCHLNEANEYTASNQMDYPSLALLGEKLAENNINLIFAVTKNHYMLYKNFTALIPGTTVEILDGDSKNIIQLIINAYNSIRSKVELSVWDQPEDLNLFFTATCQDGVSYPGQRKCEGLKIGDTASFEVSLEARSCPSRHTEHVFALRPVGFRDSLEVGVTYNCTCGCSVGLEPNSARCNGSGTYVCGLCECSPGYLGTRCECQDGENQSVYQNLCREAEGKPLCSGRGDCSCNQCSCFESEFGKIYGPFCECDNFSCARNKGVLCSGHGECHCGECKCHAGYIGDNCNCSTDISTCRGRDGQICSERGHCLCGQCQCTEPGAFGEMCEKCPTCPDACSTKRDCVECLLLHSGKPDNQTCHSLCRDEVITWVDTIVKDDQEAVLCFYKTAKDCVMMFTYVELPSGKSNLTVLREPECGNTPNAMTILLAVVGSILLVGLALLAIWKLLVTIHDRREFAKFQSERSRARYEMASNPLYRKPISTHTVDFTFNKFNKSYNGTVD

Integrin alpha-V/beta-3 [2] = target: T2, Integrin alpha-V/beta-3 (Homo sapiens, UniProt P05106+P06756); test: Displacement of [125I]echistatin from human integrin alpha-V-beta-3 receptor by solid phase assay; assay type: protein-complex assay; how it was run: as §1
Target sequence in this assay (P05106 27-788 limits assumed): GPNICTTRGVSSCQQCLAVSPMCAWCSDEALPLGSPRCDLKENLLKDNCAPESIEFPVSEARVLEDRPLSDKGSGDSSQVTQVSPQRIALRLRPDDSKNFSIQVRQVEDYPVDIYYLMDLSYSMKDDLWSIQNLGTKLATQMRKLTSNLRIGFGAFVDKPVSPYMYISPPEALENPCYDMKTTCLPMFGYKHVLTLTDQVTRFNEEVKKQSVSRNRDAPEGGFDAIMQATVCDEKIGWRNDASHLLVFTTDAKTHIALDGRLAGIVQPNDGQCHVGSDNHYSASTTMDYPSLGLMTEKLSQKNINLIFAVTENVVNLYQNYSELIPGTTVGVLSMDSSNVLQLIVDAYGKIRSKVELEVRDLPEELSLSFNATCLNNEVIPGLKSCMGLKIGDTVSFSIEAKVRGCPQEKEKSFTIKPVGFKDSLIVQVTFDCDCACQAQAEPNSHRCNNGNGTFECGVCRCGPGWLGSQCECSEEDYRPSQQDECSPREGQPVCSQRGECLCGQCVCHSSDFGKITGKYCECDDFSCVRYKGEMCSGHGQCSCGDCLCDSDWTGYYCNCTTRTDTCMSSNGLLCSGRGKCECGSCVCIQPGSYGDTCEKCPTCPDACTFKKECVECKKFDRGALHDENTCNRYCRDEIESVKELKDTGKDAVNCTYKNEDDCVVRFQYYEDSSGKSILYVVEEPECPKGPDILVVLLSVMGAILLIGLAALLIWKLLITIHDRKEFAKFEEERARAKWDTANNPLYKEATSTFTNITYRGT
Target sequence in this assay (P06756 31-889 limits assumed): as the sequence (P06756 31-889 limits assumed) above
Target sequence in this assay (P06756 891-1048 limits assumed): as the sequence (P06756 891-1048 limits assumed) above

Integrin alpha-V/beta-3 [3] = target: T2, Integrin alpha-V/beta-3; test: Displacement of [125I]echistatin from human integrin alpha-V-beta-3 receptor low affinity state by solid phase assay; assay type: protein-complex assay
Target sequence in this assay (P05106 27-788 limits assumed): as the sequence (P05106 27-788 limits assumed) above
Target sequence in this assay (P06756 31-889 limits assumed): as the sequence (P06756 31-889 limits assumed) above
Target sequence in this assay (P06756 891-1048 limits assumed): as the sequence (P06756 891-1048 limits assumed) above

Integrin alpha-V/beta-5 [4] = target: T1, Integrin alpha-V/beta-5; test: Displacement of [125I]echistatin from human integrin alpha-V-beta-5 receptor low affinity state by solid phase assay; assay type: protein-complex assay
Target sequence in this assay (P06756 31-889 limits assumed): as the sequence (P06756 31-889 limits assumed) above
Target sequence in this assay (P06756 891-1048 limits assumed): as the sequence (P06756 891-1048 limits assumed) above
Target sequence in this assay (P18084 24-799 limits assumed): as the sequence (P18084 24-799 limits assumed) above

Integrin alpha-V/beta-3 [5] = target: T2, Integrin alpha-V/beta-3; test: Displacement of [125I]echistatin from human integrin alpha-V-beta-3 receptor high affinity state by solid phase assay relative to control; assay type: protein-complex assay; design: concentration or dose not given beside the values; details: concentration not given here
How it was run: (§2)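 Competition for [125I]-echistatin specific binding to purified human αvβ3 or αvβ5 integrin protein. Inhibition was plotted against test compound concentration. Each point is the mean ± SEM of triplicate determinations.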

Integrin alpha-V/beta-3 [6] = target: T2, Integrin alpha-V/beta-3; test: Displacement of [125I]echistatin from human integrin alpha-V-beta-3 receptor low affinity state by solid phase assay relative to control; assay type: protein-complex assay; design: concentration or dose not given beside the values; details: concentration not given here; how it was run: as §2
Integrin alpha-V/beta-5 [7] = target: T1, Integrin alpha-V/beta-5; test: Displacement of [125I]echistatin from human integrin alpha-V-beta-5 receptor high affinity state by solid phase assay relative to control; assay type: protein-complex assay; details: concentration not given here
Integrin alpha-V/beta-5 [8] = target: T1, Integrin alpha-V/beta-5; test: Displacement of [125I]echistatin from human integrin alpha-V-beta-5 receptor low affinity state by solid phase assay relative to control; assay type: protein-complex assay; details: concentration not given here
Integrin alpha-5/beta-1 [9] = target: T3, Integrin alpha-5/beta-1 (Homo sapiens, UniProt P05556+P08648); test: Inhibition of human integrin alpha-5-beta-1 receptor mediated WM115 cell adhesion to vitronectin; assay type: cell-based, WM-115
Integrin alpha-V/beta-3 [10] = target: T2, Integrin alpha-V/beta-3; test: Inhibition of human integrin alpha-v-beta-3 receptor mediated WM115 cell adhesion to vitronectin; assay type: cell-based, WM-115
Target sequence in this assay (P05106 27-788 limits assumed): as the sequence (P05106 27-788 limits assumed) above
Target sequence in this assay (P06756 31-889 limits assumed): as the sequence (P06756 31-889 limits assumed) above
Target sequence in this assay (P06756 891-1048 limits assumed): as the sequence (P06756 891-1048 limits assumed) above

Integrin alpha-V/beta-3 [11] = target: T2, Integrin alpha-V/beta-3; test: Inhibition of human integrin alpha-V-beta-3 receptor mediated K562 cell adhesion to vitronectin; assay type: cell-based
Target sequence in this assay (P05106 27-788 limits assumed): as the sequence (P05106 27-788 limits assumed) above
Target sequence in this assay (P06756 31-889 limits assumed): as the sequence (P06756 31-889 limits assumed) above
Target sequence in this assay (P06756 891-1048 limits assumed): as the sequence (P06756 891-1048 limits assumed) above

Integrin alpha-5/beta-1 [12] = target: T3, Integrin alpha-5/beta-1; test: Inhibition of human integrin alpha5beta1 receptor mediated K562 cell adhesion to vitronectin; assay type: cell-based

Row | IC50 (Integrin alpha-V/beta-3 [2]) | SMILES | IC50 (Integrin alpha-V/beta-3 [3]) | inhibition (Integrin alpha-V/beta-3 [5]) | inhibition (Integrin alpha-V/beta-3 [6]) | also measured
1 | 5.64 nM | NC(N)=NCCC[C@@H]1NC(=O)CNC(=O)[C@@H](CC(=O)O)N[C@H]2CCC[C@H]3CC[C@H](C1=O)N3C2=O |  |  |  | IC50 (Integrin alpha-V/beta-5 [1]): 0.9 nM
2 | 0.26 nM | N=C(N)NCCC[C@@H]1NC(=O)[C@@H]2CC[C@H](C2)NC(=O)[C@H](CC(=O)O)NC(=O)CNC1=O |  |  |  | IC50 (Integrin alpha-V/beta-5 [1]): 1.12 nM
3 | 2.84 nM | CCCCCCCN1C[C@@H]2C[C@H]1C(=O)N[C@@H](CCCN=C(N)N)C(=O)NCC(=O)N[C@@H](CC(=O)O)C(=O)N2 | 178 nM |  |  | IC50 (Integrin alpha-V/beta-5 [1]): 36.1 nM; IC50 (Integrin alpha-V/beta-5 [4]): 62.3 nM
4 |  | N=C(N)NCCC[C@@H]1NC(=O)[C@@H]2C[C@@H](CN2C(=O)c2ccccc2)NC(=O)[C@H](CC(=O)O)NC(=O)CNC1=O |  | 57.8% | 42.2% | 
5 | 5.6 nM | CCC(=O)N1C[C@@H]2C[C@H]1C(=O)N[C@@H](CCCN=C(N)N)C(=O)NCC(=O)N[C@@H](CC(=O)O)C(=O)N2 | 251 nM |  |  | 
6 |  | CCCCCCCN1C[C@@H]2C[C@H]1C(=O)N[C@@H](CCCNC(=N)N)C(=O)NCC(=O)N[C@@H](CC(=O)O)C(=O)N2 |  | 53.7% | 46.3% | inhibition (Integrin alpha-V/beta-5 [7]): 29%; inhibition (Integrin alpha-V/beta-5 [8]): 71%
7 |  | COC(=O)[C@H]1[C@@H]2NC(=O)[C@H](CC(=O)O)NC(=O)CNC(=O)[C@H](CCCNC(=N)N)NC(=O)[C@H](C(C)C)NC(=O)[C@@H]21 |  |  |  | IC50 (Integrin alpha-5/beta-1 [9]): 1500 nM; IC50 (Integrin alpha-V/beta-3 [10]): 20 nM; IC50 (Integrin alpha-V/beta-3 [11]): 20 nM; IC50 (Integrin alpha-5/beta-1 [12]): 1500 nM
8 |  | N=C(N)NCCC[C@@H]1NC(=O)[C@@H]2C[C@H](CN2)NC(=O)[C@H](CC(=O)O)NC(=O)CNC1=O (H-[Pro(trans-4-NH2)]RGD; lactam 1-C) |  | 84.5% | 15.5% | 
9 |  | CCC(=O)N1C[C@@H]2C[C@H]1C(=O)N[C@@H](CCCNC(=N)N)C(=O)NCC(=O)N[C@@H](CC(=O)O)C(=O)N2 |  | 42.1% | 57.9% | 
10 |  | N=C(N)NCCC[C@@H]1NC(=O)[C@@H]2C[C@H](CN2C(=O)c2ccccc2)NC(=O)[C@H](CC(=O)O)NC(=O)CNC1=O |  | 31.6% | 68.4% | 

Row | SMILES | IC50 (Integrin alpha-V/beta-3 [2]) | IC50 (Integrin alpha-V/beta-3 [3]) | inhibition (Integrin alpha-V/beta-3 [5]) | inhibition (Integrin alpha-V/beta-3 [6]) | also measured
11 | NC(N)=NCCC[C@@H]1NC(=O)[C@@H]2C[C@H](CN2C(=O)c2ccccc2)NC(=O)[C@H](CC(=O)O)NC(=O)CNC1=O | 174 nM | 327 nM |  |  | 
12 | NC(N)=NCCC[C@@H]1NC(=O)[C@@H]2C[C@@H](CN2C(=O)c2ccccc2)NC(=O)[C@H](CC(=O)O)NC(=O)CNC1=O | 5.15 nM | 600 nM |  |  | 
